Key:
[1] = test system: WI-38; assay: Cytotoxicity against human WI-38 cells assessed as reduction in cell viability after 48 hrs by MTT assay; type: cell-based; details: WI-38, 48 h
Summary of the method: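 Cells from ATCC grown in DMEM with 10% FBS, insulin and 1% penicillin-streptomycin. Plated at 1.2-1.8 × 10,000 cells/well for 24 h, then exposed to compounds in DMSO vehicle for 48 h. MTT 0.5 mg/ml added for 2 h; absorbance read at 570 nm. Experiments run in triplicate.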

[2] = test system: Mus musculus; assay: Anticonvulsant activity against mouse model of LiCa/pilocarpine-induced status epilepticus assessed as mean power frequency at 20 mg/kg, po for 10 days by EEG method relative to control; type: functional; details: time 10 day
Summary of the method: (§1)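 Male mice (20-30 g), five per group, dosed orally once daily for 10 days. Status epilepticus was then induced with LiCa (3 mEq/kg i.p.), atropine sulfate (1 mg/kg i.p.) 30 min before pilocarpine, and pilocarpine HCl (300 mg/kg i.p.) 2 h after LiCa. Normal controls received oral distilled water. Comparators were untreated SE, phenytoin and lamotrigine. One-way ANOVA with Tukey post-hoc; mean ± SD.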

[3] = test system: Mus musculus; assay: Anticonvulsant activity against mouse model of LiCa/pilocarpine-induced status epilepticus assessed as spectral edge frequency at 20 mg/kg, po for 10 days by EEG method relative to control; type: functional; details: time 10 day; summary of the method: as §1
[4] = test system: Mus musculus; assay: Anticonvulsant activity against mouse model of LiCa/pilocarpine-induced status epilepticus assessed as total power at 20 mg/kg, po for 10 days by EEG method relative to control; type: functional; details: time 10 day; summary of the method: as §1
[5] = test system: Mus musculus; assay: Anticonvulsant activity against mouse model of LiCa/pilocarpine-induced status epilepticus assessed as amplitude at 20 mg/kg, po for 10 days by EEG method relative to control; type: functional; details: time 10 day; summary of the method: as §1
[6] = test system: Mus musculus; assay: Anticonvulsant activity against mouse model of LiCa/pilocarpine-induced status epilepticus assessed as amplitude density at 20 mg/kg, po for 10 days by EEG method relative to control; type: functional; details: time 10 day; summary of the method: as §1
[7] = test system: Mus musculus; assay: Anticonvulsant activity against mouse model of LiCa/pilocarpine-induced status epilepticus assessed as power pV2 at 20 mg/kg, po for 10 days by EEG method relative to control; type: functional; details: time 10 day; summary of the method: as §1
[8] = test system: Mus musculus; assay: Anticonvulsant activity against mouse model of LiCa/pilocarpine-induced status epilepticus assessed as total power density at 20 mg/kg, po for 10 days by EEG method relative to control; type: functional; details: time 10 day; summary of the method: as §1
[9] = test system: Mus musculus; assay: Anticonvulsant activity against mouse model of LiCa/pilocarpine-induced status epilepticus assessed as delta at 20 mg/kg, po for 10 days by EEG method relative to control; type: functional; details: time 10 day; summary of the method: as §1
[10] = test system: Mus musculus; assay: Anticonvulsant activity against mouse model of LiCa/pilocarpine-induced status epilepticus assessed as theta at 20 mg/kg, po for 10 days by EEG method relative to control; type: functional; details: time 10 day; summary of the method: as §1
[11] = test system: Mus musculus; assay: Anticonvulsant activity against mouse model of LiCa/pilocarpine-induced status epilepticus assessed as alpha at 20 mg/kg, po for 10 days by EEG method relative to control; type: functional; details: time 10 day; summary of the method: as §1
[12] = test system: Mus musculus; assay: Anticonvulsant activity against mouse model of LiCa/pilocarpine-induced status epilepticus assessed as MDA level in brain at 20 mg/kg, po for 10 days by calorimetric method relative to control; type: functional; details: time 10 day; summary of the method: as §1
[13] = test system: Mus musculus; assay: Anticonvulsant activity against mouse model of LiCa/pilocarpine-induced status epilepticus assessed as GSH level in brain at 20 mg/kg, po for 10 days by calorimetric method relative to control; type: functional; details: time 10 day; summary of the method: as §1
[14] = test system: Mus musculus; assay: Anticonvulsant activity against mouse model of LiCa/pilocarpine-induced status epilepticus assessed as GABA level in brain at 20 mg/kg, po for 10 days by ELISA relative to control; type: functional; details: time 10 day; summary of the method: as §1
[15] = test system: Mus musculus; assay: Anticonvulsant activity against mouse model of LiCa/pilocarpine-induced status epilepticus assessed as Glutamate level in brain at 20 mg/kg, po for 10 days by ELISA relative to control; type: functional; details: time 10 day; summary of the method: as §1

SMILES	IC50 [1] [nM]	Activity [2] [%]	Activity [3] [%]	Activity [4] [%]	Activity [5] [%]	Activity [6] [%]	Activity [7] [%]	Activity [8] [%]	Activity [9] [%]	Activity [10] [%]	Activity [11] [%]	Activity [12] [%]	Activity [13] [%]	Activity [14] [%]	Activity [15] [%]
COc1ccc(/C=C2\N=C(c3ccc(C)cc3)N(C(=O)c3nc4c(c(C)nn4-c4ccccc4)c(=O)[nH]3)NC2=O)cc1	36.8	-32.59	-18.75	18.66	79.11	56.84	198.49	222.48	295.04	32.29	4.98	-46.76	98.02	79.64	-67.77
COc1ccc(/C=C2/N=C(c3ccc(C)cc3)N(C(=O)Cc3nc4c(c(C)nn4-c4ccccc4)c(=O)[nH]3)NC2=O)cc1	18.6	-33	-26.44	33.82	80.44	82.98	218.96	264.63	362.78	27.12	0.71	-69.49	50.67	71.88	-50.42
Cc1nn(-c2ccccc2)c2nc(C(=O)N3NC(=O)/C(=C/c4ccccc4)N=C3c3ccccc3)[nH]c(=O)c12	49.5	-30.24	-16.31	13.12	67.11	78.42	138.76	229.32	314.32	28.9	12.39	-72.13	154.11	61.71	-58.33
Cc1nn(-c2ccccc2)c2nc(CC(=O)N3NC(=O)/C(=C\c4ccc(Cl)cc4)N=C3c3ccc(Cl)cc3)[nH]c(=O)c12	12.9	-25.05	-13.39	0.58	45.78	69.3	126.51	181.99	239.87	54.18	35.86	-60.61	146.06	82.22	-58.56
CS(=O)(=O)CCNCc1ccc(-c2ccc3ncnc(Nc4ccc(OCc5cccc(F)c5)c(Cl)c4)c3c2)o1 [LAPATINIB]	45.2	-50.58	-34.07	33.24	122.67	142.55	272.65	346.9	425.44	12.11	-8.6	-57.67	172.32	83.04	-81.12
COc1ccc(/C=C2\N=C(c3ccccc3)N(C(=O)c3nc4c(c(C)nn4-c4ccccc4)c(=O)[nH]3)NC2=O)cc1	97.7	-48.49	-25.28	30.61	99.56	88.15	230.03	265.27	368.94	29.32	-5.51	-54.04	141.33	68.66	-76.21

Source: ChEMBL document CHEMBL4732181, “Pyrazolo[3,4-d]pyrimidine-based dual EGFR T790M/HER2 inhibitors: Design, synthesis, structure-activity relationship and biological activity as potential antitumor and anticonvulsant agents” (Eur J Med Chem, 2021)
